Results: ChEMBL document CHEMBL1135577, “Synthesis and biological evaluation of structurally highly modified analogues of the antimitotic natural product curacin A” (J Med Chem, 2002)

Assays:
A2780 [1] = test: Tested for colchicine binding inhibition, using human ovarian cancer cell lines (at 5 uM ); format: functional
Summary of the method: (§1)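 [3H]colchicine (5 μM) was incubated with 1 μM tubulin and agent (1-250 μM) or DMSO vehicle (5% v/v) at 30 °C for 15 min or 37 °C for 10 min, in 1 M monosodium glutamate, 0.1 M glucose-1-phosphate, 1 mM MgCl2, 1 mM GTP and 0.5 mg/mL BSA. Samples were filtered through DEAE-cellulose and counted by scintillation. Values are means (N = 9 over four concentrations) ± SD.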

MCF7 [2] = test: Tested for 50% growth inhibitory concentration by using MCF-7 cell lines.; format: functional; conditions: Homo sapiens
Summary of the method: (§2)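 Cultured human tumor cells were seeded at 500-2000 cells/well, allowed to attach for 48 h, then exposed continuously for 48 h to DMSO vehicle or agent at five concentrations (e.g., 50-0.08 μM, 10-0.016 μM or 1-0.0016 μM series), each in quadruplicate. A time-zero plate was included. Cell number was read by MTS/phenazine methanesulfonate at A490-A630. Values are means (N = 4 over 10 concentrations) ± SD.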

Tubulin (Bos taurus) = test: Inhibition of tubulin polymerization of purified bovine brain tubulin
2008 [3] = test: 50% Growth inhibitory concentration( GI 50 ) by using 2008 human ovarian carcinoma cell lines.; format: functional; summary of the method: as §2
A2780 [4] = test: Compound was tested for Tubulin polymerization inhibition by using human ovarian cancer cell lines.; format: functional
Summary of the method: (§3)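 Tubulin (10 μM final, 1 mg/mL) was preincubated with agent in DMSO (4% v/v final) and 0.8 M monosodium glutamate for 15 min at 30 °C, then cooled to 0 °C and GTP (0.4 mM final) added. Turbidity at 350 nm was followed for 20 min at 30 °C. […] Values are averages of two determinations.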

PC-3 [5] = test: 50% Growth inhibitory concentration by using PC -3 human prostate carcinoma cell lines (48h continuous exposure); format: functional; conditions: PC-3, 48 h; summary of the method: as §2
2008 [6] = test: Compound was tested for 50% growth inhibitory concentration by using human ovarian carcinoma cell lines (2008); format: functional; summary of the method: as §2
A2780 [7] = test: Compound was tested for Tubulin polymerization inhibition by using human ovarian carcinoma cell lines.; format: functional; summary of the method: as §3
A2780 [8] = test: Compound was tested for colchicine Binding Inhibition by using human ovarian carcinoma cell line (at 5 uM ); format: functional; summary of the method: as §1
MDA-MB-231 [9] = test: Compound was tested for 50% Growth Inhibitory concentration by using MDA-MB-231 cell lines.; format: functional; conditions: Homo sapiens; summary of the method: as §2
PC-3 [10] = test: Compound was tested for 50% growth inhibitory concentration by using human prostate carcinoma cell lines (PC -3); format: functional; summary of the method: as §2
A2780 [11] = test: Compound tested for colchicine Binding Inhibition by using human ovarian carcinoma cell line (at 5 uM ); format: functional; summary of the method: as §1
A2780 [12] = test: Percent of Tubulin polymerization inhibition by using human ovarian cancer cell lines at a concentration of 5 uM; format: functional
Summary of the method: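 Purified tubulin (10 μM final, 1 mg/mL) was preincubated 15 min at 30 °C with agent in DMSO (4% v/v final) and 0.8 M monosodium glutamate. Samples were chilled to 0 °C, and GTP was added (0.4 mM final). Turbidity at 350 nm was followed for 20 min after a rapid rise to 30 °C. Inhibition was scaled between vehicle without GTP (100%) and GTP plus vehicle (0%). Values are averages of two determinations.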

A2780 [13] = test: Colchicine Binding Inhibition ( CBI ) by using human ovarian cancer cell lines at 5 uM, (values are mean of 9 over 4 concentrations +/- SD); format: functional
Summary of the method: (§4)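 [3H]-colchicine (5 μM, 2.3 TBq/mmol) and test agent (1–250 μM) or DMSO vehicle (5% v/v) were incubated with 1 μM purified tubulin at 30 °C for 15 min. The medium held 1 M monosodium glutamate, 0.1 M glucose-1-phosphate, 1 mM MgCl2, 1 mM GTP and 0.5 mg/mL BSA. Samples were filtered through DEAE-cellulose stacks, and […] was counted by scintillation. Values are means (N = 9 over four concentrations) ± SD.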

A2780 [14] = test: Compound tested for colchicine Binding Inhibition by using human ovarian cancer cell line (at 5 uM ); format: functional; summary of the method: as §4
MDA-MB-231 [15] = test: Compound was tested for 50% Growth Inhibitory concentration by using MDA - MB231 human breast carcinoma cell lines.; format: functional
Summary of the method: (§5)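 Cells (500–2000/well) attached and grew for 48 h, then received DMSO vehicle or agent at five-point 5-fold dilutions (from 50, 10 or 1 μM top) for 48 h, continuous exposure. A time-zero plate was included, and each concentration was run in quadruplicate. Cell number was read by MTS/phenazine methanesulfonate, A490 minus A630. Values are means (N = 4 over 10 concentrations) ± SD.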

MCF7 [16] = test: Compound was tested for 50% Growth Inhibitory concentration against MCF-7 cell lines.; format: functional; conditions: Homo sapiens; summary of the method: as §5
A2780 [17] = test: Inhibition of tubulin polymerization in analogy of ca.; format: functional, cell-based; conditions: Homo sapiens; summary of the method: as §3
[18] = Average growth inhibition activity in analogy of ca.; format: functional; summary of the method: as §2

Row | SMILES | inhibition at 5 µM (A2780 [1]) | GI50 (MCF7 [2]) | IC50 (Tubulin (Bos taurus)) | further results
1 | C=CC[C@@H](CC/C(C)=C\C=C\CC/C=C\[C@@H]1CSC([C@@H]2C[C@@H]2C)=N1)OC [CURACIN C] | 10% | 3.6 µM | 2.3 µM | –
2 | C=CC[C@@H](CC/C(C)=C/C=C/CC/C=C\[C@H](CSC)NC(C)=O)OC | 12% | 5.2 µM | 3.3 µM | –
3 | C=CC[C@@H](CC/C(C)=C/C=C/CCCO)OC | 0% | > 10 µM | > 80 µM | –
4 | C=CC[C@@H](CC/C(C)=C/C=C/CC/C=C\[C@H]1CSC([C@@H]2C[C@@H]2C)=N1)OC | 3% | > 1 µM | 5.5 µM | –
5 | C=CC[C@@H](CC/C(C)=C/C=C/CC/C=C\[C@@H]1CSC(C(C)(C)C)=N1)OC | 35% | – | – | GI50 2008 [3]: 0.22 µM; TPI (A2780 [4]): 100%; GI50 (PC-3 [5]): 0.13 µM
6 | C=CC[C@H](CC/C(C)=C/C=C/CC/C=C\[C@@H]1CSC([C@@H]2C[C@@H]2C)=N1)OC | 56% | 0.18 µM | 0.67 µM | –
7 | C=CC[C@@H](CC[C@@]1(C)C[C@@H]1[C@H]1C[C@@H]1CC/C=C\[C@@H]1CSC([C@@H]2C[C@@H]2C)=N1)OC | – | – | – | GI50 2008 [6]: > 50 µM; TPI (A2780 [7]): 0%; inhibition at 5 µM (A2780 [8]): < 10%; GI50 (MDA-MB-231 [9]): > 50 µM; GI50 (PC-3 [10]): > 50 µM
8 | COc1cc(COCCC/C=C/C=C(\C)CCC(O)c2cccs2)cc(OC)c1OC (centres undefined) | – | – | – | GI50 2008 [6]: 15 µM; TPI (A2780 [7]): 7%; inhibition at 5 µM (A2780 [11]): < 10%; GI50 (MDA-MB-231 [9]): > 50 µM; GI50 (PC-3 [10]): 18 µM
9 | C=CC[C@@H](CC/C=C/C=C/CC/C=C\[C@@H]1CSC([C@@H]2C[C@@H]2C)=N1)OC | 53% | 0.34 µM | – | –
10 | C=CC[C@@H](CC/C(C)=C/C=C/CC/C=C\[C@@H]1CSC([C@@H]2C[C@@H]2C)=N1)OC [CURACIN A] | – | – | 0.72 µM | GI50 2008 [3]: 0.035 µM; TPI (A2780 [12]): 98%; inhibition at 5 µM (A2780 [13]): 78%; inhibition at 5 µM (A2780 [14]): 94%; GI50 (MDA-MB-231 [15]): 0.096 µM; GI50 (MCF7 [16]): 0.04 µM; GI50 (PC-3 [5]): 0.05 µM
11 | C=CC[C@H](O)CC/C(C)=C/C=C/CC/C=C\C1CSC([C@@H]2C[C@@H]2C)=N1 (some centres undefined) | 82% | 0.45 µM | 0.87 µM | –
12 | CC(C)=C/C=C/CC/C=C\[C@@H]1CSC([C@@H]2C[C@@H]2C)=N1 | – | – | > 50 µM | –
13 | COc1cc(/C=C/CC/C=C/C=C(\C)CCC(O)c2cccs2)cc(OC)c1OC (centres undefined) | < 10% | – | – | GI50 2008 [3]: 21 µM; TPI (A2780 [4]): 25%; GI50 (PC-3 [5]): 35 µM
14 | COc1cc(/C=C\CC/C=C/C=C(\C)CCC(O)c2cc3ccccc3o2)cc(OC)c1OC (centres undefined) | – | – | – | IC50 (A2780 [17]): 1 µM; GI50 [18]: 0.25 µM
15 | COc1cc(/C=C\CC/C=C/C=C(\C)CCC(O)c2cccs2)cc(OC)c1OC (centres undefined) | 39% | – | – | GI50 2008 [3]: 0.28 µM; TPI (A2780 [4]): >95%
16 | CCC[C@@H](CC/C(C)=C/C=C/CC/C=C\[C@@H]1CSC([C@@H]2C[C@@H]2C)=N1)OC | 85% | 0.05 µM | 1.2 µM | –
17 | CCC[C@@H](CC/C(C)=C/C=C/CCCCC1CSC([C@@H]2C[C@@H]2C)=N1)OC (some centres undefined) | 1% | 3.3 µM | 4.6 µM | –
18 | C=CC[C@@H](CC/C(C)=C/C=C/CC/C=C\[C@@H]1CSC([C@H]2C[C@H]2C)=N1)OC | 48% | 0.36 µM | 2.1 µM | –
19 | C=CC[C@@H](CC/C(C)=C/C=C/CC/C=C\[C@@H]1CSC([C@H]2C[C@@H]2C)=N1)OC | 88% | 0.99 µM | 0.77 µM | –
